Data reported in ChEMBL document CHEMBL1681666, “Synthesis and in vitro screening of novel N-benzyl aplysinopsin analogs as potential anticancer agents” (2011).

Key:
Type in all cases: functional
[1] = test system: SK-MEL-2; test: Anticancer activity against human SK-MEL-2 cells
Method in brief: (§1)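 NCI 60-cell human tumour panel (leukemia, lung, colon, CNS, melanoma, ovarian, renal, prostate, breast). A first-stage single-dose screen at 10 µM was run. Compounds giving over 60% growth inhibition in at least eight lines went on to a five-dose response. Effect was plotted against log10 molar concentration per line. GI50 is the concentration giving 50% reduction in net protein increase versus control cells. LC50 is the concentration lethal to 50% of cells.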

[2] = test system: NCI-H322M; test: Anticancer activity against human NCI-H322M cells; method in brief: as §1
[3] = test system: UO-31; test: Anticancer activity against human UO31 cells
Method in brief: (§2)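 NCI 60-cell-line panel. A single-dose (10 µM) prescreen was run first. Compounds giving over 60% growth inhibition in at least eight lines then went to five-dose response studies. Dose-response curves of effect versus log10 concentration. GI50 is the molar concentration giving a 50% reduction in net protein increase versus control cells. LC50 is the concentration lethal to 50% of cells.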

[4] = test system: MDA-MB-468; test: Anticancer activity against human MDA-MB-468 cells; method in brief: as §1
[5] = test system: HT-29; test: Anticancer activity against human HT-29 cells; method in brief: as §1
[6] = test system: SW-620; test: Anticancer activity against human SW620 cells; method in brief: as §2
[7] = test system: SK-MEL-5; test: Anticancer activity against human SK-MEL-5 cells; method in brief: as §1
[8] = test system: CCRF-CEM; test: Anticancer activity against human CCRF-CEM cells; method in brief: as §1
[9] = test system: T47D; test: Anticancer activity against human T47D cells; method in brief: as §2
[10] = Anticancer activity against human Hs 578T cells; method in brief: as §1
[11] = test system: SF-539; test: Anticancer activity against human SF539 cells; method in brief: as §1
[12] = test system: M14; test: Anticancer activity against human M14 cells; method in brief: as §1
[13] = test system: OVCAR-5; test: Anticancer activity against human OVCAR5 cells; method in brief: as §1
[14] = test system: NCI-H23; test: Anticancer activity against human NCI-H23 cells; method in brief: as §1
[15] = test system: HCC 2998; test: Anticancer activity against human HCC2998 cells; method in brief: as §1
[16] = test system: SK-MEL-28; test: Anticancer activity against human SK-MEL-28 cells; method in brief: as §1
[17] = test system: SF-268; test: Anticancer activity against human SF268 cells; method in brief: as §1
[18] = test system: SF-295; test: Anticancer activity against human SF295 cells; method in brief: as §1
[19] = test system: RXF 393; test: Anticancer activity against human RXF393 cells; method in brief: as §1
[20] = test system: UACC-257; test: Anticancer activity against human UACC257 cells; method in brief: as §2
[21] = test system: NCI-H226; test: Anticancer activity against human NCI-H226 cells; method in brief: as §1
[22] = test system: MCF7; test: Anticancer activity against human MCF7 cells; method in brief: as §1
[23] = test system: COLO 205; test: Anticancer activity against human COLO205 cells; method in brief: as §1
[24] = test system: CAKI-1; test: Anticancer activity against human Caki1 cells; method in brief: as §1
[25] = test system: OVCAR-3; test: Anticancer activity against human OVCAR3 cells; method in brief: as §1
[26] = Anticancer activity against human NCI/ADR cells; conditions: NCI/ADR-RES; method in brief: as §1
[27] = test system: A549; test: Anticancer activity against human A549 cells; method in brief: as §1
[28] = test system: U-251; test: Anticancer activity against human U251 cells; method in brief: as §2
[29] = test system: OVCAR-8; test: Anticancer activity against human OVCAR8 cells; method in brief: as §1
[30] = test system: HOP-62; test: Anticancer activity against human HOP62 cells; method in brief: as §1
[31] = test system: 786-0; test: Anticancer activity against human 786-0 cells; method in brief: as §1
[32] = test system: HL-60(TB); test: Anticancer activity against human HL-60(TB) cells; method in brief: as §1
[33] = test system: ACHN; test: Anticancer activity against human ACHN cells; method in brief: as §1
[34] = test system: SK-OV-3; test: Anticancer activity against human SKOV3 cells; method in brief: as §1
[35] = test system: MDA-MB-231; test: Anticancer activity against human MDA-MB-231 cells; method in brief: as §1
[36] = test system: UACC-62; test: Anticancer activity against human UACC62 cells; method in brief: as §2
[37] = test system: EKVX; test: Anticancer activity against human EKVX cells; method in brief: as §1
[38] = test system: BT-549; test: Anticancer activity against human BT549 cells; method in brief: as §1
[39] = test system: PC-3; test: Anticancer activity against human PC3 cells; method in brief: as §1
[40] = test system: A498; test: Anticancer activity against human A498 cells; method in brief: as §1
[41] = test system: KM12; test: Anticancer activity against human KM12 cells; method in brief: as §1
[42] = test system: OVCAR-4; test: Anticancer activity against human OVCAR4 cells; method in brief: as §1
[43] = test system: SN12C; test: Anticancer activity against human SN12C cells; method in brief: as §1
[44] = test system: SNB-19; test: Anticancer activity against human SNB19 cells; method in brief: as §1
[45] = test system: HCT-116; test: Anticancer activity against human HCT116 cells; method in brief: as §1
[46] = test system: LOX IMVI; test: Anticancer activity against human LOXIMVI cells; method in brief: as §1
[47] = test system: NCI-H460; test: Anticancer activity against human NCI-H460 cells; method in brief: as §1
[48] = test system: Malme-3M; test: Anticancer activity against human MALME-3M cells; method in brief: as §1
[49] = test system: K562; test: Anticancer activity against human K562 cells; method in brief: as §1
[50] = test system: MDA-MB-435; test: Anticancer activity against human MDA-MB-435 cells; method in brief: as §1
[51] = test system: IGROV-1; test: Anticancer activity against human IGROV1 cells; method in brief: as §1
[52] = test system: MOLT-4; test: Anticancer activity against human MOLT4 cells; method in brief: as §1
[53] = test system: SNB-75; test: Anticancer activity against human SNB75 cells; method in brief: as §2
[54] = test system: TK-10; test: Anticancer activity against human TK10 cells; method in brief: as §2
[55] = Anticancer activity against human […] cells; method in brief: as §1
[56] = read-out: LC50 (the source's name)

`COC(=O)c1ccc2c(/C=C3\NC(=O)NC3=O)cn(Cc3ccc(C#N)cc3)c2c1` showed a GI50 [1] of 300 nM, a CC50 [1, 56] of 30.6 µM and a GI50 [2] of 720 nM. The CC50 [2, 56] was > 100 µM, the GI50 [3] was 2700 nM and the CC50 [3, 56] was > 100 µM. For the same compound, the GI50 [4] was 4.14 µM, the CC50 [4, 56] was > 100 µM and the GI50 [5] was 5.99 µM. The CC50 [5, 56] was > 100 µM, the GI50 [6] was 2270 nM and the CC50 [6, 56] was > 100 µM. For the same compound, the GI50 [7] was 3.25 µM, the CC50 [7, 56] was > 100 µM and the GI50 [8] was 3.06 µM. The CC50 [8, 56] was > 100 µM, the GI50 [9] was 1500 nM and the CC50 [9, 56] was > 100 µM. For the same compound, the GI50 [10] was 970 nM, the CC50 [10, 56] was > 100 µM and the GI50 [11] was 2390 nM. The CC50 [11, 56] was > 100 µM, the GI50 [12] was 1430 nM and the CC50 [12, 56] was > 100 µM. For the same compound, the GI50 [13] was 5.51 µM, the CC50 [13, 56] was > 100 µM and the GI50 [14] was 4.07 µM. The CC50 [14, 56] was > 100 µM, the GI50 [15] was 2430 nM and the CC50 [15, 56] was 85 µM. For the same compound, the GI50 [16] was 3.79 µM, the CC50 [16, 56] was > 100 µM and the GI50 [17] was 4.22 µM. The CC50 [17, 56] was > 100 µM, the GI50 [18] was 3.09 µM and the CC50 [18, 56] was > 100 µM. For the same compound, the GI50 [19] was 580 nM, the CC50 [19, 56] was > 100 µM and the GI50 [20] was 4.2 µM. For the same compound, the CC50 [20, 56] was > 100 µM, the GI50 [21] was 5.94 µM and the CC50 [21, 56] was > 100 µM. The GI50 [22] was 3.55 µM, the CC50 [22, 56] was > 100 µM and the GI50 [23] was 3.16 µM. The CC50 [23, 56] was > 100 µM, the GI50 [24] was 2740 nM and the CC50 [24, 56] was > 100 µM. For the same compound, the GI50 [25] was 2050 nM, the CC50 [25, 56] was > 100 µM and the GI50 [26] was > 100 µM. For the same compound, the CC50 [26, 56] was > 100 µM, the GI50 [27] was 4.44 µM and the CC50 [27, 56] was > 100 µM. The GI50 [28] was 2030 nM, the CC50 [28, 56] was 59.1 µM and the GI50 [29] was 3.75 µM. For the same compound, the CC50 [29, 56] was > 100 µM, the GI50 [30] was 3.58 µM and the CC50 [30, 56] was 73 µM. The GI50 [31] was 2360 nM, the CC50 [31, 56] was > 100 µM and the GI50 [32] was 2540 nM. For the same compound, the CC50 [32, 56] was > 100 µM, the GI50 [33] was 2080 nM and the CC50 [33, 56] was > 100 µM. It also gave a GI50 [34] of 860 nM, a CC50 [34, 56] of 79.8 µM and a GI50 [35] of 3.32 µM. The CC50 [35, 56] was > 100 µM, the GI50 [36] was 1270 nM and the CC50 [36, 56] was 51 µM. For the same compound, the GI50 [37] was 4.22 µM, the CC50 [37, 56] was > 100 µM and the GI50 [38] was 1240 nM. The CC50 [38, 56] was > 100 µM, the GI50 [39] was 2440 nM and the CC50 [39, 56] was > 100 µM. For the same compound, the GI50 [40] was 550 nM, the CC50 [40, 56] was > 100 µM and the GI50 [41] was 3.73 µM. The CC50 [41, 56] was > 100 µM, the GI50 [42] was 4.13 µM and the CC50 [42, 56] was > 100 µM. The GI50 [43] was 2800 nM, the CC50 [43, 56] was > 100 µM and the GI50 [44] was 3.77 µM. For the same compound, the CC50 [44, 56] was > 100 µM, the GI50 [45] was 1210 nM and the CC50 [45, 56] was > 100 µM. The GI50 [46] was 1430 nM, the CC50 [46, 56] was > 100 µM and the GI50 [47] was 2910 nM. For the same compound, the CC50 [47, 56] was > 100 µM, the GI50 [48] was 2010 nM and the CC50 [48, 56] was > 100 µM. The GI50 [49] was 970 nM, the CC50 [49, 56] was > 100 µM and the GI50 [50] was 2760 nM. For the same compound, the CC50 [50, 56] was > 100 µM, the GI50 [51] was 660 nM and the CC50 [51, 56] was > 100 µM. The GI50 [52] was 1380 nM, the CC50 [52, 56] was > 100 µM and the GI50 [53] was 4.6 µM. The CC50 [53, 56] was > 100 µM, the GI50 [54] was 3.87 µM and the CC50 [54, 56] was > 100 µM. For the same compound, the GI50 [55] was 3.61 µM and the CC50 [55, 56] was > 100 µM.
